# Screens (PubChem BioAssay)
# SUMO HTRF inh – SUMOylation inhibition; P63279; HTRF SUMOylation assay, SAE1/SAE2 + UBC9, in vitro; 290,000 compounds, 0.36% hits; inhibition, % at 35 µM; in the data active = inhibition above about 50%, passing the limit was not always enough; inconclusive = no clear call, values can overlap the other calls
# Target sequence (P63279 whole entry, looked up): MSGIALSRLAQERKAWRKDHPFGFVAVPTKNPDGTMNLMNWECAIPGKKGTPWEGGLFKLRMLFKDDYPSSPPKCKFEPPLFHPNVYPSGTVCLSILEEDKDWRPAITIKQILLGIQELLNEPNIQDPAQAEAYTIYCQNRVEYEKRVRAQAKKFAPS
# eIF4E-4G inh – inhibitors of eIF4E and eIF4G interaction in translation initiation | P63073+Q04637 | TR-FRET eIF4E-eIF4GI(517-606) binding, 2 h | inhibition, % at 21.7 µM | 220,000 compounds, 0.37% hits;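 active = inhibition above about 30%, limit read from the data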;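 note: 0% = full FRET control wells and 100% = background wells lacking eIF4GI fragment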
# PABP FP inh – PABP-poly(A) binding inhibition | P11940 | PABP-poly(A) RNA binding, fluorescence polarization | calls only at 35 µM | 290,000 compounds, 1% hits | AID 2014;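 note: calls also rest on retests at 20 µM and on dose response follow-up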
# eIF4H FP inh – inhibitors of RNA binding by human eIF4H; Q15056; 290,000 compounds, 0.94% hits; inhibition, % at 35 µM; eIF4H fluorescence polarization binding assay; AID 2012;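 note: calls also rest on retests at 20 µM and on dose response follow-up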
# MLLE-PAM2 inh – blocks PAM2 peptide binding to the PABP1 MLLE domain; P11940; GST-MLLE / FITC-PAM2 fluorescence polarization; inhibition, % at 20 µM; 360,000 compounds, 0.36% hits; AID 588489; in the data active = inhibition above about 35%, passing the limit was not always enough;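 note: plate controls were DMSO wells with GST-MLLE for no effect and wells lacking GST-MLLE protein for full effect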
# HCV core dimer – HCV core protein dimerization inhibition; 300,000 compounds, 0.33% hits; inhibition, % at 5 µM; TR-FRET GST/Flag-core106 dimerization, 1536-well;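 active = inhibition above the mean of all tested compounds plus 3 SD, set per screening campaign, cut at about 45% in these data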
#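 System – GST-tagged and Flag-tagged HCV core protein residues 1-106 · Repeats – one well for each compound · Technique – TR-FRET 671 and 617 nm emission · Doses – one concentration, 5 µM, in 0.5% DMSO · Times – 4 h, 22.5 °C incubation · Also added – Eu donor and XL665 acceptor anti-tag antibodies · Measure – percent inhibition of core106 dimerization signal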
# Active calls of the source: *; i = inactive; ? = inconclusive; . = no result given; + = active, no number; [ ] = another dose, or the depositor's remark. This is a sample that favours compounds with a hit; in the whole collection about 1.8% have one here. Unless noted, the rule behind the calls is not given here.
SMILES,SUMO HTRF inh,eIF4E-4G inh,PABP FP inh,eIF4H FP inh,MLLE-PAM2 inh,HCV core dimer
Cc1cccc2c(N=Nc3ccccc3)c(O)[nH]c12,10,.,+,95*,-19,-21
CC(C)OCCCNC(=O)c1sc(=S)n(C)c1N,37,6,i,-10,41*,-9
Cc1ccc(-c2cc(-c3ccc(C)o3)nc(N)c2C#N)cc1,16,12,?,?,-17,60*
CCOC(=O)COc1ccc2c(C#N)c3ccccn3c2c1,36,2,i,83,43*,.
COc1ccccc1S(=O)(=O)N(C)C[C@H]1OCc2cn(nn2)CCCC(=O)N([C@@H](C)CO)C[C@@H]1C,.,.,.,.,4,.
CCCC[N+](CC#CCO)(CC#Cc1ccccc1)CCCC,11,-1,i,5,-8,4
O=C(OCC(=O)N1CCCC1)c1cnc(Cl)c(Cl)c1,.,.,.,.,-19,.
O=C(Oc1ccc[nH]c1=O)c1ccccc1,.,.,.,.,1,.
COc1cc(Cl)c(C)cc1NC(=O)CSc1sc2c(O)cc(=O)[nH]c2c1C#N,27,.,+,71*,-20,-26
Cc1ccc(C)c(N2CCN(C(=O)c3ccc4nc(-c5ccco5)c(-c5ccco5)nc4c3)CC2)c1,-3,2,i,86*,26,37
CC(C)NC(=O)c1cc(-c2ccc(Br)cc2)on1,-10,-3,i,3,-18,-1
CC(O)/C=C/c1cccc[n+]1C (stereo not drawn),17,-11,+,14,-117,-6
O=c1c2ccccc2sn1-c1nccs1,-11,68*,?,4,29,.
Cc1cccc(C)c1NC(=O)CSc1nc(C)c(CC(=O)c2ccc(Br)cc2)c(C)c1C#N,-19,-61,i,-5,-20,70*
CCCN(CC(=O)Nc1ccccc1OC)C(=O)C1=COCCO1,.,.,.,.,11,.
O=C(Cc1ccc(S(=O)(=O)N2CCOCC2)s1)Nc1nc2c(s1)CCCC2,21,1,+,60*,9,84*
CCNC(=O)C1(C)CCN(C(=O)c2cccc(Cl)c2)C1 (stereo not drawn),.,.,.,.,5,.
CS(=O)(=O)C1=NSC2=NC(=O)/C(=C\c3ccc(-c4ccccc4)o3)C(=N)N21,-5,5,i,54*,.,-9
COc1ccc2nc(/C(C#N)=C\c3ccc(C(=O)O)cc3)[nH]c2c1,52*,-1,i,35,-71,-7
COc1cc(/C=C/C(=O)OCC(=O)Nc2ccc(S(N)(=O)=O)cc2)ccc1O,7,4,+,52*,-19,-3
O=C(CSc1ccsc1[N+](=O)[O-])N1CCN(c2ccccc2)CC1,2,19,i,50,12,19
CC(C)S(=O)(=O)C1=NSC2=NC(=O)/C(=C\c3ccc(-c4ccccc4)o3)C(=N)N21,24,2,i,?,-25,2
CCC(Oc1ccccc1)C(=O)Nc1cc(C(F)(F)F)ccc1N1CCOCC1 (stereo not drawn),.,.,.,.,-12,2
CNc1ccc(Br)cc(C(=O)/C=C/c2ccc(OC)cc2)c1=O,26,26,i,32,-23,18
CCn1c2ccccc2c2cc(N)ccc21,28,9,+,72*,-25,-6
SMILES,SUMO HTRF inh,eIF4E-4G inh,PABP FP inh,eIF4H FP inh,MLLE-PAM2 inh,HCV core dimer
CC(O)CNc1cnccn1 (stereo not drawn),-8,0,+,63*,10,0
COc1ccc(OCc2nn3c(-c4ccco4)nnc3s2)cc1,34,11,i,11,11,11
C[n+]1ccccc1/C=N/O,6,-2,i,0,2,-10
COc1cc(C(=O)OCC(=O)NCc2ccco2)cc(OC)c1OC,12,-9,i,9,1,21
O=C(CN(CC1CCCO1)C(=O)CNS(=O)(=O)c1ccccc1)NCCc1ccccc1 (stereo not drawn),-4,.,i,-2,5,2
O=C(CSc1nccn1-c1cccc(Cl)c1)NO,-3,0,i,-4,6,-2
Nc1nonc1-c1nc2ccccc2n1CC(=O)N/N=C\c1ccc(-c2ccc(Cl)cc2)o1,48,-13,i,11,-4,84*
CCOC(=O)c1c(C)oc2c1c(C=NCCO)c(O)c1ccccc12,92,2,i,?,52*,.
COc1cc(C2c3c([nH]c(=O)[nH]c3=O)Nc3ccc4ccccc4c32)ccc1O (stereo not drawn),10,7,i,31,1,2
CCOc1ccccc1/C=N/NC(=O)c1cccc(S(=O)(=O)N(CC)CC)c1,-1,-2,i,6,11,8
COc1ccc(CCCC(=O)N/N=C/c2ccc(C)cc2)cc1,2,0,i,6,-8,-4
COc1ccc(-n2c(=O)c3c4c(sc3n3c(=S)[nH]nc23)CCC4)cc1,-3,23,i,2,-75,-4
O=C(NC(=S)Nc1cccc2c(O)cccc12)c1ccco1,58,.,+,66*,25,-1
Cc1cc(C(=O)Nc2ccc(Cl)cc2)c(C)n1-c1ccccc1,88*,-2,i,-7,-16,5
COCCNC(=O)c1[nH]c(C(F)(F)F)nc1-c1ccccc1,.,.,.,.,12,.
Cc1ccccc1NC(=S)NNc1ncc(C(F)(F)F)cc1Cl,-8,-1,i,-6,9,-12
NNc1nc2c(Cl)ccc(Cl)c2s1,51,-1,+,62*,9,7
CC(=O)N1N=C(c2ccco2)CC1c1cc2ccc(C)cc2nc1Cl (stereo not drawn),7,0,i,-3,-4,1
COc1cc(C#N)ccc1OCC(=O)NCc1cccs1,29,-1,i,1.9*,9,3
CCOC(=O)N1CCC(NS(=O)(=O)c2ccc3c(c2)oc(=O)n3C)CC1,15,8,+,67*,0,-1
CCCC[n+]1c(C)sc2cc(OC)ccc21,-14,0,+,-4,-34,-6
Cc1ccc(C)c(N2CCN(C(=O)CCc3nc(-c4cccc(Cl)c4)no3)CC2)c1,.,.,.,.,-5,.
Cc1cc(=O)oc(C)c1C(=O)Nc1ccc2nsnc2c1,21,.,i,6,-3,-2
CC1=C/C(=C\c2ccc(Br)o2)C(=O)O1,3,17,i,86,2,12
CN1CCc2c(sc3c2C(=O)NC(c2ccccn2)N3)C1 (stereo not drawn),2,-7,?,?,51,0
